Assay outcomes from PubChem.
Most compounds without a hit are left out; they make up all but 4% or so of the library.
OX1R antag-1: human HCRTR1 antagonism; CHO/OX1R cells, Fluo-8 calcium fluorescence, orexin A; 0.43% of 330,000 active; O43613; inhibition, % at 5 µM;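 active = inhibition above its plate's threshold, mean inhibition of all tested compounds on the plate plus 3 SD, cut at about 37% in these data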
Target sequence (O43613 whole entry, looked up): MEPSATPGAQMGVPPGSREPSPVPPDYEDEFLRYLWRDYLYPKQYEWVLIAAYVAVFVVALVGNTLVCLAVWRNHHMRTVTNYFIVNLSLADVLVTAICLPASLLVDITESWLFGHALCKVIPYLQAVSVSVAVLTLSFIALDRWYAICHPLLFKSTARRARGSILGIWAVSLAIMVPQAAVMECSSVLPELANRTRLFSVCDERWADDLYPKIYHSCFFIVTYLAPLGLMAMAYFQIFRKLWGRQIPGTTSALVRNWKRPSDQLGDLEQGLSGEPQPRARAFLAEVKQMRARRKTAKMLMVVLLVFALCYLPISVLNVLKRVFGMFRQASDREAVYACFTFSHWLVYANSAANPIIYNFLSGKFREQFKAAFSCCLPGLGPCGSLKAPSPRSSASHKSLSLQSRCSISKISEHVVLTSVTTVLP
TAAR1 ag: human TAAR1 agonism | Q96RJ0 | CHO RD-HGA16 TAAR1, Fluo-8 calcium fluorescence; vehicle wells 0%, saturating PEA agonist 100% | activation, % at 3 µM | 0.99% of 360,000 active | AID 624467;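 active = activation above the mean activation of all test compounds in the run plus 3 SD, cut at about 38% in these data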
Target sequence (Q96RJ0 whole entry, looked up): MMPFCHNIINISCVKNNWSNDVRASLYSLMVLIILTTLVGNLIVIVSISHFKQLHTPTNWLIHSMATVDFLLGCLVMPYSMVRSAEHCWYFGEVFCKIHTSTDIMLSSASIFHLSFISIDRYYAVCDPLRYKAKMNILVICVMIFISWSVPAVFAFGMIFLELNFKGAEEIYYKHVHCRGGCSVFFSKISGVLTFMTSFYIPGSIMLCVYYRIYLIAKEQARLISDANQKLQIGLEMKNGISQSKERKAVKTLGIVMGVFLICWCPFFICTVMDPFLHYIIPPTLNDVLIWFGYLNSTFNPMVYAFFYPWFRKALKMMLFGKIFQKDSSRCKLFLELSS
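Assay system – CHO-derived RD-HGA16 cells with stable Gα16 and human TAAR1 · Compound dosing – one-point dosing at 3 µM (nominal) · Incubation – 17-24 h seeding, 75 min 37 °C dye, 30 min RT · Measured by – kinetic Fluo-8 calcium fluorescence · Control set – DMSO vehicle as 0%, PEA at EC100 as 100% · Repeats – single well for each compound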
CHO parental Ca: counter-screen: ATP calcium response change in parental CHO cells | inhibition, % at 5.6 µM | 0.63% of 330,000 active | parental CHO-K1, ATP-induced calcium, Fluo-8 fluorescence;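 active = inhibition above that plate's mean sample inhibition plus 3 SD, cut at about 26% in these data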
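Assay system: untransfected parental CHO cell line. Also added: ATP agonist challenge. Dosing: one dose, 5.6 µM nominal. Measured by: Fluo-8 fluorescence. Read-out: % inhibition. Benchmarks: ATP wells versus no-ATP DMSO wells. Repeats: no replicates.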
OX1R antag-2: OX1R (human) antagonism; O43613; OX1R-expressing cells, FRET antagonist read-out; inhibition, % at 6.6 µM; 1.8% of 330,000 active; AID 485270; in the data active = inhibition mostly above about 38%, no sharp cut-off; inactive = mostly below about 40%
NTR1 agonist: NTR1 (human) agonism; 0.17% of 330,000 active; activation, % at 20 µM; NTR1-U2OS beta-arrestin-GFP spot imaging, agonist mode; P30989;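 active = activation at or above 40% of the spot to cytoplasm intensity ratio, with at least 20 cells analyzed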
TAAR1 antag: human TAAR1 antagonism | AID 624466 | 1.5% of 360,000 active | CHO RD-HGA16 TAAR1, Fluo-8 calcium fluorescence, antagonist | Q96RJ0 | inhibition, % at 3 µM;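 active = inhibition above a per-plate cutoff, the mean inhibition of test compounds on that plate plus 3 SD, cut at about 49% in these data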
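Material: RD-HGA16 CHO cells with stable hTAAR1 and Gα16; Dosing: single nominal final test compound concentration of 3 µM; Schedule: seeding 17-24 h prior, 75-min 37 °C, 30-min RT dye loading; Detection: kinetic Fluo-8 calcium fluorescence measurement; Measure: % inhibition from peak post-agonist over basal fluorescence ratio; Benchmarks: vehicle and agonist controls.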
OX1R Fluo8 conf: confirmation of human orexin 1 receptor antagonists; shares compounds with OX1R antag-1; CHO/OX1R cells, orexin A calcium Fluo-8 fluorescence; inhibition, % at 5 µM; 38% of 1,100 active; AID 492963; in the data active = inhibition above about 29%
CHO Ca counter: counter-screen for OX1R antagonists: effect in parental CHO cells | shares compounds with OX1R antag-1 | 9.3% of 1,100 active | parental CHO-K1, ATP-induced calcium, Fluo-8 fluorescence | inhibition, % at 5.6 µM;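 active = inhibition above a per-plate limit, the mean inhibition of that plate's test compounds plus 3 SD, cut at about 25% in these data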
OX1R HTRF confirm: OX1R (human) antagonism, HTRF confirmed. shares compounds with OX1R antag-2. OX1R-expressing cells, HTRF antagonist assay. inhibition, % at 6.6 µM. 49% of 1,800 active. AID 492964; in the data active = inhibition above about 55%;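 also: CHO cells expressing OX1R stimulated with orexin A at about EC80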
CHO-K1 HTRF: counter-screen for OX1R antagonists: effect in parental CHO-K1 cells. shares compounds with OX1R antag-2. HTRF counterscreen. inhibition, % at 6.6 µM. 48% of 1,800 active. AID 493232; in the data active = inhibition above about 17%
Each line names hits and unclear results; the compound was inactive in the other large screens (follow-up assays come after a bar, where shown).

CC(Sc1ccc(Cl)cc1)C(=O)NNC(=O)c1ccccc1O (stereo not drawn)	OX1R antag-2 66 | OX1R Fluo8 conf 32 | CHO Ca counter inactive | OX1R HTRF confirm 75 | CHO-K1 HTRF inactive
c1csc(CNc2ccn3nc(-c4ccc(OCCN5CCOCC5)cc4)cc3n2)c1	none (no result: OX1R antag-1, CHO parental Ca, OX1R antag-2, NTR1 agonist)
O=C(Nc1cc(S(=O)(=O)Nc2ccccc2Cl)ccc1O)c1cc2c(s1)CCCC2	none
CCOC(=O)c1cc(-c2cccc([N+](=O)[O-])c2)on1	none
COCCNC(=O)CN(c1cc(Cl)ccc1OC)S(=O)(=O)c1ccc(C)c([N+](=O)[O-])c1	none
Cc1ccc(/C=C2/Sc3ccccc3N(CC(=O)NCC3CCCO3)C2=O)cc1 (stereo not drawn)	OX1R antag-1 55.1, OX1R antag-2 77.5 (no result: TAAR1 ag, TAAR1 antag) | OX1R Fluo8 conf 58.6 | CHO Ca counter inactive | OX1R HTRF confirm 87.7 | CHO-K1 HTRF inactive
O=c1c2ccccc2nc(SCc2ccc(F)cc2Cl)n1CCCN1CCOCC1	none
COc1ccc(CCNc2cc(C)[nH]c(=O)c2)cc1OC	OX1R antag-2 45 | OX1R Fluo8 conf inactive | CHO Ca counter inactive | OX1R HTRF confirm inactive | CHO-K1 HTRF inactive
Cc1cccc(N=Nc2c(N)n[nH]c2-c2ccc(Cl)cc2)c1	none | OX1R Fluo8 conf inactive | CHO Ca counter inactive
Cc1ccc(S(=O)(=O)N2CCCC2C(=O)Nc2nc3c(s2)CCCC3)cc1 (stereo not drawn)	OX1R antag-1 44, OX1R antag-2 78 | OX1R Fluo8 conf 31 | CHO Ca counter inactive | OX1R HTRF confirm 93 | CHO-K1 HTRF inactive
CC(=C/c1ccccc1)/C=C1/SC(N2CCOCC2)=NC1=O	OX1R antag-1 84.8, OX1R antag-2 108.1 | OX1R Fluo8 conf 79.6 | CHO Ca counter inactive | OX1R HTRF confirm 101.2 | CHO-K1 HTRF inactive
O=C(COC(=O)C1CC2CCCC(C1)C2=O)Nc1ccc(Cl)cn1 (stereo not drawn)	none
O=C(CN(C(=O)c1ccccc1Cl)C1CCCCC1)Nc1ccc(Cl)c([N+](=O)[O-])c1	none | OX1R Fluo8 conf inactive | CHO Ca counter inactive
O=S(=O)(NCCOc1ccccc1Cl)c1ccc2oc3ccccc3c2c1	OX1R antag-1 54.8, OX1R antag-2 99.0 | OX1R Fluo8 conf inactive | CHO Ca counter inactive | OX1R HTRF confirm 66.0 | CHO-K1 HTRF inactive
CN(Cc1c(C(=O)N/N=C/c2cccc(F)c2)nnn1-c1nonc1N)c1ccccc1	OX1R antag-2 57.2 | OX1R Fluo8 conf 32.7 | CHO Ca counter inactive | OX1R HTRF confirm 77.2 | CHO-K1 HTRF inactive
O=C(COC(=O)c1cc(-c2cccc(Br)c2)nc2ccccc12)NCC1CCCO1 (stereo not drawn)	OX1R antag-1 44, OX1R antag-2 86 | OX1R Fluo8 conf 40 | CHO Ca counter inactive | OX1R HTRF confirm 68 | CHO-K1 HTRF inactive
O=C(Nc1cccc2ccccc12)c1ccccc1	none
CC(C)Oc1ccc(/C=C/C(=O)NCC2COc3ccccc3O2)cc1 (stereo not drawn)	none
O=S(=O)(c1ccccc1)N1CCN(c2ncnc3sc(-c4ccccc4)cc23)CC1	none (no result: OX1R antag-1, CHO parental Ca, OX1R antag-2, NTR1 agonist)
Cc1nc(-c2coc3cc(O)c(C)cc3c2=O)cs1	OX1R antag-2 85.7 | OX1R Fluo8 conf inactive | CHO Ca counter inactive | OX1R HTRF confirm 88.6 | CHO-K1 HTRF inactive
CC(C)(C)c1ccc(OCCC(=O)Nc2ccc(N3CCOCC3)cc2N2CCOCC2)cc1	none
CC(=O)Nc1cccc(OCC(=O)NC(C)c2ccc3ccccc3c2)c1 (stereo not drawn)	OX1R antag-1 51, OX1R antag-2 90 | OX1R Fluo8 conf 62 | CHO Ca counter inactive | OX1R HTRF confirm 78 | CHO-K1 HTRF inactive
N#C/C(=C\Nc1ccc2c(c1)OCCO2)c1nc2ccccc2[nH]1	OX1R antag-2 91.1 | OX1R Fluo8 conf inactive | CHO Ca counter inactive | OX1R HTRF confirm 73.7 | CHO-K1 HTRF inactive
O=C(CSc1ccc(Cl)cc1)OCC(=O)N1CCN(c2ccccc2)CC1	none (no result: OX1R antag-1, CHO parental Ca, OX1R antag-2)
CCOc1ccccc1NC(=O)C1CCCN1S(=O)(=O)c1ccccc1C(F)(F)F (stereo not drawn)	OX1R antag-1 76, OX1R antag-2 79 | OX1R Fluo8 conf 39 | CHO Ca counter inactive | OX1R HTRF confirm 85 | CHO-K1 HTRF inactive
N#C/C(=N\Nc1cccc([N+](=O)[O-])c1)C(=O)c1ccc(Br)cc1	OX1R antag-1 42.2, OX1R antag-2 93.7 | OX1R Fluo8 conf inactive | CHO Ca counter 50.1 | OX1R HTRF confirm inactive | CHO-K1 HTRF 18.9
O=C(Nc1cccc(S(=O)(=O)NCc2ccco2)c1)c1cc(-c2ccccc2)nc2ccccc12	OX1R antag-1 45.6, OX1R antag-2 78.1, TAAR1 antag 59.0 | OX1R Fluo8 conf 41.5 | CHO Ca counter inactive | OX1R HTRF confirm 73.7 | CHO-K1 HTRF inactive
O=c1c(Cl)c(N/N=C/c2ccc(Cl)cc2)cnn1-c1ccccc1	none
Cc1cccc(NC(=O)c2ccc(F)c(S(=O)(=O)NCc3ccco3)c2)c1	OX1R antag-1 58.1, OX1R antag-2 85.5 | OX1R Fluo8 conf 43.6 | CHO Ca counter inactive | OX1R HTRF confirm 74.7 | CHO-K1 HTRF inactive
CCOc1ccc(C(=O)Nc2cccc3cccnc23)cc1	OX1R antag-1 65.8, OX1R antag-2 80.6 | OX1R Fluo8 conf 29.0 | CHO Ca counter inactive | OX1R HTRF confirm 87.3 | CHO-K1 HTRF inactive
Fc1cccc2sc(Nc3nc4cc5c(cc4s3)OCO5)nc12	OX1R antag-1 41.4, OX1R antag-2 75.5 | OX1R Fluo8 conf inactive | CHO Ca counter inactive | OX1R HTRF confirm 59.3 | CHO-K1 HTRF inactive
O=C(Nc1ccccc1)N1CCC(c2ccccc2)C1 (stereo not drawn)	none
Cn1c2ccccc2c(=O)c2cc(C#Cc3cccc(N)c3)ccc21	OX1R antag-1 54.9, OX1R antag-2 92.0 (no result: TAAR1 ag, TAAR1 antag) | OX1R Fluo8 conf 40.0 | CHO Ca counter inactive | OX1R HTRF confirm 87.7 | CHO-K1 HTRF inactive
O=C1CCCc2[nH]c3cccc(/C(=C/c4ccccc4)c4ccccc4)c3c21	none | OX1R Fluo8 conf inactive | CHO Ca counter inactive
CN1CCN(C(=O)CCN2C(=O)/C(=C/c3ccc(F)cc3)SC2=S)CC1	none
COc1ccccc1N(C)S(=O)(=O)c1ccc(Cl)c(C(=O)OCc2c(C)noc2C)c1	OX1R antag-2 54.2 | OX1R Fluo8 conf inactive | CHO Ca counter inactive | OX1R HTRF confirm inactive | CHO-K1 HTRF inactive
O=C(Nc1cccc(Cl)c1)c1ccc(F)c(S(=O)(=O)NCc2cccs2)c1	OX1R antag-1 63.5, OX1R antag-2 84.6 | OX1R Fluo8 conf 30.7 | CHO Ca counter inactive | OX1R HTRF confirm 77.8 | CHO-K1 HTRF inactive
